From ChEMBL document CHEMBL1142719 (J Med Chem, 2005)

Key:
[1] = target: T1, Adenosine receptor A2b (Homo sapiens) (UniProt P29275); experiment: Relative activation of human Adenosine A2B receptor at 10 uM treatment compared to 10 uM Cl-IB-MECA; assay type: functional
T1 sequence (whole entry): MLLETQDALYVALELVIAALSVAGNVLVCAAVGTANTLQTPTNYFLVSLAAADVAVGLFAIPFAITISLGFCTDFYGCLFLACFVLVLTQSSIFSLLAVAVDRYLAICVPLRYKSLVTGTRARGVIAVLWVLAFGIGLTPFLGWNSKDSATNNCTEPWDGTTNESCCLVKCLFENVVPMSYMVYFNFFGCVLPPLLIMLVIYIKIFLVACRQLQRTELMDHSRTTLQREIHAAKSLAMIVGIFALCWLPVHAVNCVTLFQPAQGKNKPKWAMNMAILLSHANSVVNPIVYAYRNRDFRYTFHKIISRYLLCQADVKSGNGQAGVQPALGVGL

Adenosine receptor A2a [2] = target: T2, Adenosine receptor A2a (Homo sapiens, UniProt P29274); experiment: Inhibition of [3H]-CGS- 21680 binding to human Adenosine A2A receptor expressed in CHO cells; assay type: cell-based
[3] = target: T3, Adenosine receptor A3 (Homo sapiens) (UniProt P0DMS8); experiment: Relative activation of human Adenosine A3 receptor expressed in CHO cells at 10 uM treatment compared to 10 uM Cl-IB-MECA; assay type: functional, cell-based
T3 sequence (whole entry): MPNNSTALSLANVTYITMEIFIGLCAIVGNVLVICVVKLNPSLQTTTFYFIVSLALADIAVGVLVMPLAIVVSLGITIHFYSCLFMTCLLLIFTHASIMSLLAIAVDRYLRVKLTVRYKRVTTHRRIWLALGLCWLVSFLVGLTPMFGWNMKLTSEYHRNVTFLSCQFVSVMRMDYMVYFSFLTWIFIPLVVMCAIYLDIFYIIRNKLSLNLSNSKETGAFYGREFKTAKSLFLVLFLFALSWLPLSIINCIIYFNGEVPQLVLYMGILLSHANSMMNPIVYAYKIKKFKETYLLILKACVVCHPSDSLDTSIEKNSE

Adenosine receptor A1 = target: T4, Adenosine receptor A1 (Homo sapiens, UniProt P30542); experiment: Inhibition of [3H]R-PIA binding to human Adenosine A1 receptor expressed in CHO cells; assay type: cell-based
T4 sequence (P30542 whole entry): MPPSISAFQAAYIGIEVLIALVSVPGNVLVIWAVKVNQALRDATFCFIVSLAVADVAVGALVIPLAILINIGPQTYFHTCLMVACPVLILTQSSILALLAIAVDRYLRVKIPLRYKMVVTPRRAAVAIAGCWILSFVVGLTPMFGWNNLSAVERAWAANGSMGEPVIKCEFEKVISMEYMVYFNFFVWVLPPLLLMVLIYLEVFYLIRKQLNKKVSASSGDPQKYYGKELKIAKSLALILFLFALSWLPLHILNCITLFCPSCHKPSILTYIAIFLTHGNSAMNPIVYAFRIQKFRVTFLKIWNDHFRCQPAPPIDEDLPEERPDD

Adenosine receptor A3 [4] = target: T5, Adenosine receptor A3 (Rattus norvegicus, UniProt P28647); experiment: Inhibition of [125I]AB-MECA binding to rat Adenosine A3 receptor expressed in CHO cells; assay type: cell-based
T5 sequence (P28647 whole entry): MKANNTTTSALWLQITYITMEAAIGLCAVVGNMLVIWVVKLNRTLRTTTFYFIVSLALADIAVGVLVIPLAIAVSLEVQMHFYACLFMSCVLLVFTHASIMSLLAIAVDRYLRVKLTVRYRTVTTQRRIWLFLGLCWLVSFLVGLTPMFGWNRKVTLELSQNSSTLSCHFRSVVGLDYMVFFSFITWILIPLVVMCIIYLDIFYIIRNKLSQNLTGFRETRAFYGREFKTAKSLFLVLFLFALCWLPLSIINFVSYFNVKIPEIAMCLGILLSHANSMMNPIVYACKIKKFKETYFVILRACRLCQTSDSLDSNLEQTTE

Adenosine receptor A3 [5] = target: T6, Adenosine receptor A3 (Homo sapiens, UniProt P0DMS8); experiment: Inhibition of [125I]-AB-MECA binding to human Adenosine A3 receptor expressed in CHO cells; assay type: cell-based
T6 sequence (P0DMS8 whole entry): T3 sequence (whole entry)

Adenosine receptor A2a [6] = target: T2, Adenosine receptor A2a; experiment: Displacement of [3H]-CGS- 21680 from human Adenosine A2A receptor expressed in CHO cells at 10 uM; assay type: cell-based
Procedure, shortened: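 Human A2A receptor stably expressed in adherent CHO cells. Competition binding used [3H]CGS 21680 as the radioligand.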

T2 sequence (P29274 whole entry): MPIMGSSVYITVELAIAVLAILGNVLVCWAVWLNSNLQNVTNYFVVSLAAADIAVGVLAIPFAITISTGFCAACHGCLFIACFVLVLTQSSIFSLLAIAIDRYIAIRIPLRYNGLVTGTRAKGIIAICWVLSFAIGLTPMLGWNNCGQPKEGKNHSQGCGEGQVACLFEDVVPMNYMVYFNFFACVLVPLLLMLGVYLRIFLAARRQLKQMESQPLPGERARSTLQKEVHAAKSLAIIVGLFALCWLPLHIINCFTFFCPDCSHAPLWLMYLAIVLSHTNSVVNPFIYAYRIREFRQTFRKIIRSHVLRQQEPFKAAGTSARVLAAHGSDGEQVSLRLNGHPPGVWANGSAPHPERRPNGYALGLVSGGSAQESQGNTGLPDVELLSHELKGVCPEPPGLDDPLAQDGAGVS

Compound | Activation [1] [%] | Ki (Adenosine receptor A2a [2]) [µM] | Activation [3] [%] | Ki (Adenosine receptor A3 [4]) [µM] | Displacement (Adenosine receptor A2a [6]) [%] | Ki (Adenosine receptor A1) [µM] | Ki (Adenosine receptor A3 [5]) [µM] | Inhibition (Adenosine receptor A1; cho) [%]
CNC(=O)[C@]12C[C@@H]1[C@@H](n1cnc3c(NCc4cc(Cl)ccc4Cl)nc(Cl)nc31)[C@H](O)[C@@H]2O | 32 | 1.3 |  |  |  |  |  | 
OC[C@H]1O[C@@H](n2cnc3c(NCc4cccc(I)c4)ncnc32)[C@H](O)[C@@H]1O | 58 |  | 46 |  |  | 0.0074 |  | 
CNC(=O)[C@]12C[C@@H]1[C@@H](n1cnc3c(NCc4cc(I)ccc4Cl)nc(Cl)nc31)[C@H](O)[C@@H]2O | 58 | 0.48 |  |  |  |  |  | 
CNC(=O)[C@]12C[C@@H]1[C@@H](n1cnc3c(NCc4cc(Cl)ccc4OCC(N)=O)nc(Cl)nc31)[C@H](O)[C@@H]2O |  | 0.8 |  |  |  |  |  | 
CNC(=O)[C@]12C[C@@H]1[C@@H](n1cnc3c(NC)nc(N)nc31)[C@H](O)[C@@H]2O |  |  |  |  | 17 |  |  | 
CNC(=O)[C@]12C[C@@H]1[C@@H](n1cnc3c(NCc4ccccc4C)nc(Cl)nc31)[C@H](O)[C@@H]2O | 24 | 3.8 |  |  |  |  |  | 
CNc1nc(N)nc2c1ncn2[C@@H]1O[C@H](CO)[C@@H](O)[C@H]1O | 11 |  | 98 | > 10 | 15 |  |  | 
CNC(=O)[C@@]12C[C@@H]1[C@@H](n1cnc3c(NCc4cccc(Cl)c4)nc(Cl)nc31)[C@H](O)[C@@H]2O | 38 | 2.3 |  | 0.001 |  | 0.26 |  | 
CNC(=O)[C@]12C[C@@H]1[C@@H](n1cnc3c(NCc4cccc(Br)c4)nc(Cl)nc31)[C@H](O)[C@@H]2O | 38 | 1.3 | 100 | 0.00076 |  | 0.27 | 0.00038 | 
CNC(=O)[C@H]1O[C@@H](n2cnc3c(NCc4cccc(I)c4)ncnc32)[C@H](O)[C@@H]1O | 0 |  |  |  |  |  |  | 
OC[C@@]12C[C@@H]1[C@@H](n1cnc3c(NCc4cccc(I)c4)nc(Cl)nc31)[C@H](O)[C@@H]2O |  | 1.6 | 3 |  |  | 0.065 | 0.0019 | 
CNC(=O)[C@]12C[C@@H]1[C@@H](n1cnc3c(NCc4cc(C#CCO)ccc4Cl)nc(Cl)nc31)[C@H](O)[C@@H]2O | 6 |  | 108 |  | 12 |  | 0.217 | 14
OC[C@H]1O[C@@H](n2cnc3c(NCc4cccc(Cl)c4)ncnc32)[C@H](O)[C@@H]1O |  |  | 80 | 0.035 |  |  | 0.0044 | 
CNC(=O)[C@]12C[C@@H]1[C@@H](n1cnc3c(NCc4cc(Cl)ccc4OCc4ccccc4)nc(Cl)nc31)[C@H](O)[C@@H]2O | 49 | 0.85 | 110 | 0.011 |  | 1.2 | 0.0052 | 
CNC(=O)[C@@]12C[C@@H]1[C@@H](n1cnc3c(NCc4cccc(I)c4)nc(Cl)nc31)[C@H](O)[C@@H]2O |  |  | 100 |  |  |  |  | 
CNC(=O)[C@@]12C[C@@H]1[C@@H](n1cnc3c(NCc4cc(Cl)ccc4OC)nc(Cl)nc31)[C@H](O)[C@@H]2O | 37 | 1.2 |  |  |  |  |  | 
CNC(=O)[C@]12C[C@@H]1[C@@H](n1cnc3c(NCC(c4ccccc4)c4ccccc4)nc(Cl)nc31)[C@H](O)[C@@H]2O | 46 | 1.6 | 107 | 0.01 |  | 1.3 | 0.00069 | 
CNC(=O)[C@]12C[C@@H]1[C@@H](n1cnc3c(NCc4cccc(C#CCO)c4)nc(Cl)nc31)[C@H](O)[C@@H]2O | 28 |  |  |  | 56 |  |  | 
CNC(=O)[C@H]1O[C@@H](n2cnc3c(NCc4cccc(I)c4)nc(Cl)nc32)[C@H](O)[C@@H]1O | 0 |  |  |  |  |  |  | 
OC[C@H]1O[C@@H](n2cnc3c(NCc4cccc(I)c4)nc(Cl)nc32)[C@H](O)[C@@H]1O | 16 |  | 0 |  |  | 0.017 |  | 
OC[C@@]12C[C@@H]1[C@@H](n1cnc3c(NCc4cccc(I)c4)ncnc31)[C@H](O)[C@@H]2O |  | 0.86 | 13 |  |  | 0.035 | 0.0092 | 
CNC(=O)[C@]12C[C@@H]1[C@@H](n1cnc3c(NCc4ccc(N)c(I)c4)nc(Cl)nc31)[C@H](O)[C@@H]2O |  | 1.1 |  |  |  |  |  | 
CNC(=O)[C@]12C[C@@H]1[C@@H](n1cnc3c(NCc4cc(OC)ccc4OC)nc(Cl)nc31)[C@H](O)[C@@H]2O | 0 |  | 107 |  | 52 | 1.6 | 0.0014 | 
Cc1ccccc1CNc1ncnc2c1ncn2[C@@H]1O[C@H](CO)[C@@H](O)[C@H]1O |  |  | 100 | 0.038 |  |  |  | 
OC[C@H]1O[C@@H](n2cnc3c(NCc4cccnc4)ncnc32)[C@H](O)[C@@H]1O |  | 2.3 | 100 | 0.29 |  | 0.042 | 0.0045 | 
CNC(=O)[C@]12C[C@@H]1[C@@H](n1cnc3c(NCc4cccc(Cl)c4)nc(SC)nc31)[C@H](O)[C@@H]2O |  |  | 100 |  | 52 | 0.61 | 0.0015 | 

Further lines, with some results ahead:

Activation [1] [%] | Ki (Adenosine receptor A2a [2]) [µM] | Activation [3] [%] | Ki (Adenosine receptor A3 [4]) [µM] | Displacement (Adenosine receptor A2a [6]) [%] | Compound | Ki (Adenosine receptor A1) [µM] | Ki (Adenosine receptor A3 [5]) [µM] | Inhibition (Adenosine receptor A1; cho) [%]
48 | 4.8 |  |  |  | CNC(=O)[C@]12C[C@@H]1[C@@H](n1cnc3c(NC4CC4c4ccccc4)nc(Cl)nc31)[C@H](O)[C@@H]2O (stereo not given in full) |  |  | 
16 |  |  | 6.4 | 17 | CNc1ncnc2c1ncn2[C@@H]1O[C@H](CO)[C@@H](O)[C@H]1O | 6 | 0.0093 | 
 |  | 100 |  |  | CNC(=O)[C@@]12C[C@@H]1[C@@H](n1cnc3c(NCc4cccc(I)c4)ncnc31)[C@H](O)[C@@H]2O |  |  | 
 |  |  |  | 43 | CNC(=O)[C@]12C[C@@H]1[C@@H](n1cnc3c(NCc4cccc(Cl)c4)nc(I)nc31)[C@H](O)[C@@H]2O |  |  | 
46 | 3.7 |  |  |  | CNC(=O)[C@]12C[C@@H]1[C@@H](n1cnc3c(NCc4cccc(C)c4)nc(Cl)nc31)[C@H](O)[C@@H]2O |  |  | 
 |  | 104 |  | 6 | CNC(=O)[C@@]12C[C@@H]1[C@@H](n1cnc3c(NC)nc(Cl)nc31)[C@H](O)[C@@H]2O |  |  | 
4 |  |  |  | 33 | CNC(=O)C12C[C@@H]1[C@@H](n1cnc3c(NCc4cccnc4)nc(Cl)nc31)[C@H](O)[C@@H]2O (single isomer, unassigned) |  |  | 
22 |  |  |  | 28 | CNC(=O)[C@]12C[C@@H]1[C@@H](n1cnc3c(NCc4ccc(N)cc4)nc(Cl)nc31)[C@H](O)[C@@H]2O |  |  | 
70 |  | 0 | 0.54 |  | OC[C@H]1O[C@@H](n2cnc3c(NCC(c4ccccc4)c4ccccc4)ncnc32)[C@H](O)[C@@H]1O |  |  | 
28 | 5.1 |  |  |  | CNC(=O)[C@]12C[C@@H]1[C@@H](n1cnc3c(NCc4cccc(F)c4)nc(Cl)nc31)[C@H](O)[C@@H]2O |  |  | 
26 | 2.5 | 101 | 0.4 |  | OC[C@H]1O[C@@H](n2cnc3c(NC4CC4c4ccccc4)ncnc32)[C@H](O)[C@@H]1O (stereo not given in full) |  |  | 
57 | 0.4 |  |  |  | COc1ccc(Cl)cc1CNc1ncnc2c1ncn2[C@@H]1O[C@H](CO)[C@@H](O)[C@H]1O |  |  | 
46 | 0.43 |  |  |  | CNC(=O)[C@]12C[C@@H]1[C@@H](n1cnc3c(NCc4cc(I)ccc4OC)nc(Cl)nc31)[C@H](O)[C@@H]2O |  |  | 
